Assay outcomes from PubChem.
This is a sample that favours compounds with a hit; in the whole collection about 2.3% have one here.
TAAR1 antagonist = antagonists of human TAAR1; Q96RJ0; CHO RD-HGA16 TAAR1, Fluo-8 calcium fluorescence, antagonist; inhibition, % at 3 µM; 360,000 compounds, 1.5% hits;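 active = inhibition above a per-plate cutoff, the mean inhibition of test compounds on that plate plus 3 SD, cut at about 49% in these data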;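 note: 0% = DMSO plus EC80 beta-PEA response and 100% = DMSO alone without agonist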
Target sequence (Q96RJ0 whole entry, looked up): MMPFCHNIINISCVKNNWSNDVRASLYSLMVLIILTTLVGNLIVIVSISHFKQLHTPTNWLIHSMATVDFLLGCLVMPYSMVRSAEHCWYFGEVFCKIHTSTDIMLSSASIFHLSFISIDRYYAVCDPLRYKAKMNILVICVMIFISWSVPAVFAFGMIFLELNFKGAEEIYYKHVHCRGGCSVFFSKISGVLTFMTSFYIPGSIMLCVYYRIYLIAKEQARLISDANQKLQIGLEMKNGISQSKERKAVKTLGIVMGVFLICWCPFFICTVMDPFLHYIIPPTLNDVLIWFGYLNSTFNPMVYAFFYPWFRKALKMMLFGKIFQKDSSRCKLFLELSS
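System: CHO RD-HGA16 cells bearing hTAAR1. Reagent: EC80 β-phenethylamine stimulus. Schedule: seeding 17-24 h prior, 75-min 37 °C, 30-min RT dye loading. Signal: Fluo-8 intracellular calcium dye fluorescence, real-time kinetic reads. Read-out: % inhibition from peak post-agonist over basal fluorescence ratio. Benchmarks: vehicle wells and EC80 agonist wells. Replicates: n of 1.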
V1aR counter = activates human V1a receptor in oxytocin agonist counter-screen. P37288. CHO-V1R cells, Fluo-8 calcium fluorescence, agonist mode; 0% DMSO, 100% 3 nM vasopressin. activation, % at 3 µM. 320,000 compounds, 0.25% hits;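 active = activation above the mean activation of all tested compounds plus 3 SD, per screening run, cut at about 20% in these data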;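 note: signal is peak over basal fluorescence ratio across a 100 second FLIPR read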
OXTR potentiate = human OXTR potentiation; P30559; CHO-OTR cells, Fluo-8 calcium fluorescence, potentiator mode; 0% = oxytocin EC15, 100% = EC100; 320,000 compounds, 0.061% hits; AID 2445; activation, % at 3 µM;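 active = activation above that plate's cutoff, the mean activation of tested compounds plus 3 SD, cut at about 6.6% in these data, passing the limit was not always enough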;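 note: 100% uses oxytocin at 75 nM as the full agonist control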
Target sequence (P30559 whole entry, looked up): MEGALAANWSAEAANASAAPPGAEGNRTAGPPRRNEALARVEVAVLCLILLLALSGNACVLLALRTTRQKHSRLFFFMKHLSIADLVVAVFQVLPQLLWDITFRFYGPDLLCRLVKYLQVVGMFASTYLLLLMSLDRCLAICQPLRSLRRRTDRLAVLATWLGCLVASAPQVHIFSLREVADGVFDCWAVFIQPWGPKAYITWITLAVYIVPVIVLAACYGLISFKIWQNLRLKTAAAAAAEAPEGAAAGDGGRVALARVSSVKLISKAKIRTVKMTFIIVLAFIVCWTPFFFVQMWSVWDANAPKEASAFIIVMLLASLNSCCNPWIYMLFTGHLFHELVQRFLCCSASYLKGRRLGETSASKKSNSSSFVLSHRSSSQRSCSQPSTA
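System: human OTR in CHO cells / Also added: sub-maximal oxytocin, roughly EC15 / Control set: EC15 oxytocin low, 75 nM oxytocin high / Schedule: 6 min compound pre-incubation at room temperature, 100 s kinetic read / Compound: single-point 3.0 µM / Replication: singlicate / Technique: Fluo-8 calcium dye fluorescence / Read-out basis: % activation of max/min ratio relative to oxytocin controls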
OXTR agonist = human OXTR agonism | CHO-OTR cells, Fluo-8 calcium fluorescence; normalized: DMSO 0%, oxytocin 100% | activation, % at 3 µM | 320,000 compounds, 0.32% hits | AID 2435;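 active = activation above the mean of all tested compounds plus 3 SD, cutoff set per screening run, cut at about 20% in these data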;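 note: peak over basal fluorescence ratio from a 100 s FLIPR kinetic read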
TAAR1 agonist = human TAAR1 agonism; Q96RJ0; CHO RD-HGA16 TAAR1, Fluo-8 calcium fluorescence; vehicle wells 0%, saturating PEA agonist 100%; activation, % at 3 µM; 360,000 compounds, 0.99% hits; AID 624467;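 active = activation above the mean activation of all test compounds in the run plus 3 SD, cut at about 38% in these data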
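Signal – calcium-sensitive Fluo-8 signal, excitation 470-495, emission 515-575 nm · System – RD-HGA16 (CHO) cells co-expressing Gα16 and hTAAR1 · Incubation – 17-24 h seeding, 75 min 37 °C dye, 30 min RT · Compound dosing – 3 µM single concentration · Repeats – no replicates (n 1)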
nonsel antag count = nonselective antagonist in TAAR1 antagonist counter-screen | inhibition, % at 3 µM | shares compounds with TAAR1 antagonist | 2,400 compounds, 77% hits | counterscreen cell line, calcium fluorescence, antagonist mode; in the data active = inhibition above about 22%;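 note: CHO-Ga16 host cells stimulated with ATP at an EC80 level; 0% = agonist EC80 plus vehicle and 100% = vehicle without agonist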
TAAR1 ant conf = human TAAR1 antagonism, confirmed | shares compounds with TAAR1 antagonist | TAAR1-expressing cells, fluorescence antagonist read-out | inhibition, % at 3 µM | 2,400 compounds, 40% hits; in the data active = inhibition above about 49%;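 note: CHO-Ga16 host cells challenged with agonist PEA near its EC80; 0% = agonist at EC80 plus vehicle and 100% = vehicle with no agonist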
Ga16 ag counter = nonselective Ga16 agonism, counter-screen; activation, % at 3 µM; Ga16-expressing cells, calcium fluorescence, agonist counterscreen; shares compounds with TAAR1 antagonist; 2,400 compounds, 18% hits; in the data active = activation above about 12%;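 note: 0% = vehicle wells and 100% = saturating stimulus response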
TAAR1 ag count = TAAR1 agonism, antagonist counter-screen; shares compounds with TAAR1 antagonist; hTAAR1 cell line, fluorescence activation, agonist mode; AID 651955; activation, % at 3 µM; 2,400 compounds, 2% hits; in the data active = activation above about 37%;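 note: CHO cells stably expressing TAAR1 with calcium dye readout; 0% = DMSO vehicle and 100% = full agonist response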
Starred values were filed as active, the others as inactive; · = not tested or not shown.

SMILES	TAAR1 antagonist	V1aR counter	OXTR potentiate	OXTR agonist	TAAR1 agonist	nonsel antag count	TAAR1 ant conf	Ga16 ag counter	TAAR1 ag count
Cc1ccc(C(=O)Nc2cccc(C(=O)N/N=C/c3ccc(F)cc3)c2)cc1	62.5*	10.2	-12.8	4.1	11.4	36.9*	53.1*	9.9	11.0
CC(C)(C)OC(=O)N1CCC(C(=O)Nc2cccc(C(=O)NCCCCc3ccccc3)c2)CC1	66.5*	·	·	·	16.2	36.6*	43.8	12.8*	11.6
CC1CCCC(C)N1C(=O)c1ccccc1 (configuration not stated)	-9.0	·	·	·	1.1	·	·	·	·
O=C(Nc1ccc(O)cc1)c1ccc2c(c1)C(=O)N(Cc1ccccc1)C2=O	63.5*	7.7	-5.1	9.0	27.7	21.9*	43.0	13.9*	23.1
CC(NCc1cccc(OCc2ccccc2)c1)C(O)c1ccccc1 (configuration not stated)	7.8	4.4	-18.2	15.7	23.6	·	·	·	·
Nc1ccc2c(c1)OCCOCCOCCOCCOCCO2	-9.3	1.9	-9.5	0.5	2.0	·	·	·	·
CC1=NOC(=O)/C1=C\c1ccc(-c2ccc(Cl)cc2Cl)o1	52.5*	·	·	·	14.1	79.2*	71.8*	28.6*	25.4
COc1ccc(C2=NOC(Cn3nc(-c4ccccc4)cc3C(=O)NCc3ccc(C)cc3)C2)cc1 (configuration not stated)	24.2	2.5	-5.7	1.7	3.6	·	·	·	·
CC(C)CNc1cccc2c1S(=O)(=O)N(Cc1ccc(F)cc1)[C@@H](C)[C@H](c1ccccc1)O2	-26.8	·	·	·	2.7	·	·	·	·
CCCN(CC(=O)Nc1ccccc1C)C(=O)C1CCN(c2ncnc3sc(C)c(C)c23)CC1	60.4*	-1.5	-11.2	-1.9	9.9	30.9*	51.2*	6.6	4.8
Cc1ccccc1-n1nnnc1SCc1csc(-c2ccccc2)n1	69.5*	2.0	-21.1	-0.1	16.2	28.0*	43.0	6.8	6.9
CCOc1ccc(-c2[nH]ncc2Oc2ccccc2OC)c(O)c1	27.2	0.6	-17.6	-1.8	0.6	·	·	·	·
O=C(COc1ccccc1-c1ccccc1)NCCN1C(=O)S/C(=C\c2cccnc2)C1=O	69.5*	0.0	-5.7	2.1	11.4	38.8*	46.2	11.6*	8.6
CCOC(=O)C1(Cc2ccccc2C)CCCN(C(=O)c2ccc3nccnc3c2)C1 (configuration not stated)	66.7*	2.1	-11.1	2.4	14.7	24.2*	49.0*	8.1	12.6
COc1ccc(-c2cc(C(=O)N3CCN(c4ncccn4)CC3)c3ccccc3n2)c(OC)c1	74.1*	-0.4	0.4	-2.3	15.8	31.1*	53.6*	8.4	8.9
COc1ccccc1NC(=O)c1ccc(Cl)c(S(=O)(=O)NCc2ccco2)c1	-13.8	0.3	0.2	-1.9	-0.1	·	·	·	·
CCOc1ccc(NC(=O)CN(C)C(=O)C2CCN(c3ncnc4sc(C)c(C)c34)CC2)cc1OCC	3.8	-1.1	-10.7	-1.3	-0.1	·	·	·	·
COC(=O)c1cnc(Nc2nc(C(N)Cc3ccc(Cl)cc3)cs2)nc1C(F)(F)F (configuration not stated)	-8.7	·	·	·	10.3	·	·	·	·
CN(Cc1ccccc1)C(=O)c1ccccc1-c1ccccc1	11.5	-1.3	1.7	-3.1	-1.2	·	·	·	·
Cc1cc(C)c(OCCCNCc2ccccc2)c(Br)c1	2.0	7.8	-8.0	11.9	16.4	·	·	·	·
CCC(C)(C)NC(=O)C(c1cccs1)N(C(=O)c1ccn[nH]1)c1ccccc1 (configuration not stated)	1.1	-0.8	-17.5	-1.8	3.0	·	·	·	·
Cn1cccc1/C=C(\C#N)C(N)=S	-10.0	0.6	0.4	0.3	16.8	·	·	·	·
C=CCOC(=O)C1=C[C@H](c2cn(C(C)=O)c3ccccc23)C[C@H](OCc2ccc(CO)cc2)O1	75.5*	3.3	-13.8	6.2	24.2	38.2*	51.8*	11.4	16.8
C=CC[C@@H](CC(=O)N(CCO)Cc1ccccc1)C(=O)NC[C@@H](OC(=O)[C@@H](CC=C)CC(=O)OC(C)(C)C)c1ccccc1	58.9*	-0.2	-6.7	-1.7	16.6	29.2*	39.2	7.6	9.9
COc1cc(/C=C/C(=O)CC(=O)/C=C/c2ccc(O)c(OC)c2)ccc1O	69.2*	24.5*	-21.8	33.0*	35.5	48.4*	49.8*	28.3*	18.3
SMILES	TAAR1 antagonist	V1aR counter	OXTR potentiate	OXTR agonist	TAAR1 agonist	nonsel antag count	TAAR1 ant conf	Ga16 ag counter	TAAR1 ag count
O=C(CNC(=O)c1[nH]cnc1C(=O)NC(c1ccccc1)c1ccccc1)OCc1ccccc1	67.8*	1.3	-7.6	-0.1	10.2	25.8*	42.1	3.5	1.0
CCCCc1c(-c2ccc(F)cc2)ncn1CCc1ccccc1OC	54.5*	·	·	·	26.2	23.1*	38.3	3.3	42.6*
Cc1ccccc1C(=O)N1CCN(c2ccc(NC(=O)c3ccc4c(c3)OCO4)cc2)CC1	52.5*	7.2	-11.5	3.7	12.2	27.0*	45.5	8.7	7.8
O=C(/C=C/c1ccccc1)Nc1cccc(C(=O)NCCc2ccccc2)c1	67.5*	·	·	·	13.2	37.1*	56.8*	8.4	6.2
Cc1c(C(=O)NCc2ccc(Cl)c(Cl)c2)sc(=O)n1Cc1ccc(S(C)(=O)=O)cc1	71.7*	·	·	·	20.8	34.9*	37.1	13.8*	13.5
COc1cc(-c2nc(C(=O)NCC3CCCO3)cc3c2[nH]c2ccccc23)cc(OC)c1OC (configuration not stated)	61.4*	-0.4	-4.8	0.1	5.7	28.3*	39.8	6.3	3.9
O=C(CC(C(=O)c1ccccc1)c1ccccc1)c1ccccc1 (configuration not stated)	66.7*	·	·	·	0.9	22.7*	40.1	6.0	2.0
C#CCN1CC(COc2ccccc2)Oc2cccc(Oc3ccc(SC)c(C)c3)c2S1(=O)=O (configuration not stated)	-20.4	·	·	·	5.7	·	·	·	·
CCN(CC)c1ncnc2c1cnn2Cc1ccc(Cl)cc1	54.3*	3.5	-21.3	5.0	13.1	26.9*	39.9	7.4	7.6
CCN1C[C@@H]2[C@@H]3C(=O)N(C)C(=O)[C@@H]3[C@](Cc3ccccc3)(C1=O)N2C(=O)c1ccc(F)cc1	-3.1	·	·	·	18.9	·	·	·	·
C[C@@H]1CN([C@@H](C)CO)C(=O)CCCn2cc(nn2)CO[C@H]1CN(C)C(=O)Nc1ccc(-c2cccs2)cc1	-17.1	·	·	·	4.3	·	·	·	·
